# M1 antag = antagonists of rat M1 muscarinic receptor | B-score at 10 µM | P08482 | CHO-M1 cells, Fluo-4 calcium, ACh EC80 antagonist mode; stronger effect = lower value | 64,000 compounds, 3.4% hits;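 active = calcium fluorescence response, raw or row-and-column corrected B-score, differing from the plate sample mean either way at a set confidence level, mostly lower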
# D1 allo mod = allosteric modulators of human D1 dopamine receptor | P21728 | HEK293 D1, CRE-luciferase, dopamine EC30 potentiation; actives deviate in either direction | B-score at 10 µM | 58,000 compounds, 5.9% hits | AID 641;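 active = luminescence count or its row- and column-corrected plate score outside the 99.7% band of the plate's sample wells, on either side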
# M1 ag = M1 muscarinic receptor agonism | CHO-M1 cells, Fluo-4 calcium fluorescence, agonist mode; stronger effect = higher value | B-score at 10 µM | 64,000 compounds, 3% hits;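 active = fluorescence rise, raw or as B-score row- and column-corrected plate score, outside the 99.7% band of its plate's samples, either direction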
# HEK293 NFkB inh = inhibitors of the PMA/ionomycin-induced NF-kB reporter in HEK293 cells | 62,000 compounds, 0.21% hits | HEK-293 NF-kB luciferase reporter, luminescence | inhibition, % at 3 µM;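 active = inhibition above the mean of all tested compounds plus 3 SD, cut at about 40% in these data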;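 note: 0% = stimulated DMSO wells and 100% = 10 µM reference inhibitor 5653914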
#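 Reagent: PMA plus ionomycin mix as NF-kB-activating stimulus. Assay system: NF-kB luciferase reporter HEK-293 cells. Technique: luminescence from luciferase substrate reagent. Incubation: 1 h compound pre-incubation, 16 h PMA/ionomycin at 37 °C. Benchmarks: DMSO only as uninhibited control, 10 µM reference inhibitor as full inhibition. Repeats: tested once.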
# DAT uptake mod = human DAT dopamine uptake with cocaine, either direction; LLC-PK1 hDAT cells, [14C]-dopamine uptake with cocaine IC80; actives deviate in either direction; B-score at 10 µM; 110,000 compounds, 1.3% hits; AID 449768;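 active = Z score or B-score, a plate-position-corrected score, falls beyond the plate's 99.7% confidence bounds, in either direction; inactive = both scores lie inside the 99.7% bounds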;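 note: scored against the spread of the other compound wells on the same plate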
# BAP1 block = blocks human BAP1 ubiquitin-AMC hydrolysis | Q92560 | recombinant BAP1, Ub-AMC hydrolysis fluorescence kinetic; stronger effect = lower value | calls only at 20 µM | 72,000 compounds, 0.48% hits | AID 436;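 active = activity remaining at or below 50% of control, provided the compound also passes the data quality filters; inactive = the rest, including low values that fail the filters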;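 note: 100% = DMSO wells rate and 0% = substrate alone blank rate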
# Target sequence (Q92560 whole entry, looked up): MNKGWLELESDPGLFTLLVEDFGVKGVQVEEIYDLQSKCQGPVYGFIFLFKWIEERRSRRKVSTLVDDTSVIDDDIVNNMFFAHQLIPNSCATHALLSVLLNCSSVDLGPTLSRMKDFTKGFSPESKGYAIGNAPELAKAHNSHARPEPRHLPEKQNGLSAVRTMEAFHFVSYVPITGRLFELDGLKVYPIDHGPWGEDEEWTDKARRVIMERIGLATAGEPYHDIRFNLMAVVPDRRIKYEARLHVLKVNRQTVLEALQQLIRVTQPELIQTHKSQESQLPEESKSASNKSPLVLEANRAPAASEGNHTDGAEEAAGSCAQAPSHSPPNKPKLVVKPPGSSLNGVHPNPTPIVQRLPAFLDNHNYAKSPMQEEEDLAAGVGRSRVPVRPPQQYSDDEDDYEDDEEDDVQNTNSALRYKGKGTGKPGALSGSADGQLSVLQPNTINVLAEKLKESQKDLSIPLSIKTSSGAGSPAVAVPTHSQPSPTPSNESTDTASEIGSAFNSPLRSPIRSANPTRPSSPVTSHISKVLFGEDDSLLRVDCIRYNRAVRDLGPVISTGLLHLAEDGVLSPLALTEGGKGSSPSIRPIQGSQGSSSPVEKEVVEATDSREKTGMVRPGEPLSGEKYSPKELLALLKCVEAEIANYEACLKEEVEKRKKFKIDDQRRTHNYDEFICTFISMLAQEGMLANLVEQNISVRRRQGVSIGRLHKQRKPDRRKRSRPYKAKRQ
# D1 PAM confirm = D1 receptor (human) allosteric modulation, confirmed; shares compounds with D1 allo mod; HEK293 D1 CRE-luciferase, dopamine EC30 potentiation; stronger effect = higher value; luminescence at 10 µM; 2,200 compounds, 88% hits;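 active = luminescence in either of two replicates above the same-plate mean plus 3 SD of the low-dose dopamine control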
# D1 no dopamine = D1 (human) signaling in absence of dopamine; HEK293 D1 CRE-luciferase, luminescence, no dopamine; stronger effect = higher value; 1,900 compounds, 0.8% hits; AID 646; luminescence at 10 µM; shares compounds with D1 allo mod; in the data active = luminescence above about 3900
# Isoprot counter = counter-screen for D1 modulators: isoproterenol response in HEK293 cells. shares compounds with D1 allo mod. HEK293 D1 CRE-luciferase, isoproterenol EC30 counter-screen. calls only at 10 µM. 2,200 compounds, 63% hits. AID 647;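 active = luminescence in either replicate above plate mean of wells with a partly effective reference agonist dose plus 3 SD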;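 note: isoproterenol raises cAMP through native beta-adrenoceptor Gs so signal bypasses D1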
# Active calls of the source: *; i = inactive; . = not tested or not shown; + = active, no number. An excerpt weighted towards active compounds, which were near 7.2% of everything screened.
SMILES,M1 antag,D1 allo mod,M1 ag,HEK293 NFkB inh,DAT uptake mod,BAP1 block,D1 PAM confirm,D1 no dopamine,Isoprot counter
COc1ccc(OC)c(C2=NOC(C(=O)Nc3cccc(C(C)=O)c3)C2)c1 (centres undefined),-0.0028,3.7*,-1.2,-2,0.29,i,9256*,1624,i
Cc1nn(-c2ccccc2)cc1/C=N/O,-0.26,4.3*,0.89,9,-1.2,i,7640*,.,i
CCOC(=O)CSc1nc2sc3c(c2c(=O)n1CC)CC(C)(C)OC3,-0.6,5.9*,-0.52,.,-1.1,.,8088*,1472,+
CSc1nnc2n(-c3ccccc3)c(=O)c3c4c(sc3n12)CCC4,-0.038,17*,-0.5,20,0.073,i,18696*,1684,+
Cc1ccc(S(=O)(=O)NC(=O)c2ccc(Cl)cc2)cc1,.,.,.,.,.,i,.,.,.
C#CCNc1nc(CC)nc2c1nnn2Cc1ccccc1F,-1,5.9*,-0.12,15,1.2,i,15288*,1616,+
CC(=O)N1N=C(c2ccc(Br)cc2)CC1c1ccc(N(C)C)cc1 (centres undefined),.,.,.,.,.,i,.,.,.
CCC(Sc1nc2n[nH]c(C)c2c(=N)n1-c1cccc(Cl)c1)C(=O)NCCOC (centres undefined),-0.54,5.1*,-0.75,14,2*,i,11752*,1764,+
C=C(C)Cn1c(SCC#N)nc2ccccc2c1=O,-1,16*,-0.033,13,-2.9*,i,15044*,1640,+
O=c1c2cc(Cl)ccc2[nH]c(=S)n1Cc1ccco1,-0.6,2.8*,0.94,10,-0.25,i,9744*,1436,i
COc1ccccc1N1CCN(CC(O)COc2cccc3ccccc23)CC1 (centres undefined),-0.94,-1.7,0.015,.,1.2,i,.,.,.
CCOC(=O)c1c(-c2ccncc2)csc1N,0.098,6.8*,-0.11,14,0.81,i,14984*,1720,i
CCOC(=O)CC(=O)CSc1nc2ccccc2c(=O)n1-c1ccc(C(=O)N2CCOCC2)cc1,0.064,-0.64,0.39,3,1.1,i,.,.,.
COc1cc(C2NC(=O)c3c(sc4c3CCN(C)C4)N2)cc(OC)c1OC (centres undefined),.,.,.,.,.,i,.,.,.
COc1cccc(-n2nnc3c(=O)n(CC(=O)NC4CCCC4)cnc32)c1,-0.14,4.4*,-0.42,13,-0.52,i,8080,1872,i
Cc1ccc(NC(=O)c2cccc(C(=O)OC(C)C)n2)cc1,.,.,.,.,.,i,.,.,.
O=C(Nc1ccc(Cl)c([N+](=O)[O-])c1)C1c2ccccc2Oc2ccccc21,.,.,.,.,.,i,.,.,.
CCOc1ccc(C(=O)OCn2nnc3ccccc3c2=O)cc1OC,1.7,16*,0.84,2,-1.6,i,23528*,1684,+
CC(C)(C)C1CCc2onc(C(=O)N3CCOCC3)c2C1 (centres undefined),-0.48,6*,1,10,0.37,i,10148*,1516,+
Cc1ccc(C2=CC(c3ccccc3)n3ncnc3N2)cc1 (centres undefined),.,.,.,.,1.3,.,.,.,.
O=C1CC(c2ccc(F)cc2)Sc2ccccc2N1 (centres undefined),0.022,28*,0,10,1.9,i,22156*,1556,+
CCOc1ccc(-c2nnc(-c3cccnc3)o2)cc1OCC,-0.64,8.1*,0.88,-5,0.74,i,20776*,1752,+
CCOc1ccc(N2C(=O)CC(Nc3ccc(N4CCCCC4)cc3)C2=O)cc1 (centres undefined),.,.,.,.,.,i,.,.,.
c1ccc(-c2csc3nnc(SCc4ccc5c(c4)OCO5)n23)cc1,1.4,6.8*,0.7,24,-0.35,i,16212*,2144,+
CCCN1C2=NS(=O)(=O)CCN2c2ccccc21,-0.038,8.4*,-0.51,18,-0.27,i,20272*,2056,+
SMILES,M1 antag,D1 allo mod,M1 ag,HEK293 NFkB inh,DAT uptake mod,BAP1 block,D1 PAM confirm,D1 no dopamine,Isoprot counter
N#Cc1cnn(Cc2ccccc2)c1/N=C/N1CCOCC1,-0.33,5.5*,-0.22,26,-0.82,i,8140*,1300,i
COc1ccc(NC(=O)CCOc2ccccc2)cc1,.,.,.,.,0.44,.,.,.,.
Nc1nc(NC(=O)c2ccco2)nn1-c1ccccc1,0.085,0.015,0.18,6,-0.64,i,.,.,.
CC(C)NC(=O)COc1cccc(Cl)c1,.,.,.,.,.,i,.,.,.
CCOc1ccc(N2C(=O)CC(N3CCN(C(=O)CN4CCCC4)CC3)C2=O)cc1 (centres undefined),0.63,.,-0.0029,20,-0.078,i,.,.,.
CCOC(=O)CSc1nc2c(sc(=S)n2Cc2ccco2)c(=O)n1-c1ccccc1,-0.54,4.5*,1.2,12,-0.044,i,8252*,1608,i
C/C(=N\NC(=O)C1CCCN(S(=O)(=O)c2ccccc2)C1)c1ccncc1 (centres undefined),.,.,.,.,-0.26,.,.,.,.
CCC(Sc1nc2n[nH]c(C)c2c(=N)n1-c1ccc(C)c(Cl)c1)C(=O)N1CCOCC1 (centres undefined),-0.17,0.73,0.65,18,0.74,i,.,.,.
Cc1ccc(-c2nnc3sc(-c4ccncc4)nn23)cc1,-0.67,2.5,-0.14,11,-0.056,i,.,.,.
O=C(CSc1nc(Nc2ccccc2)nc(N2CCOCC2)n1)Nc1ccc2c(c1)OCCO2,0,3.4*,0.012,30,0.12,i,8860*,.,+
O=c1c2ccccc2nc(SCc2cn3ccsc3n2)n1-c1ccc(F)cc1,0.72,8.2*,-0.49,16,1.7,i,10696*,1584,+
O=C(O)CCSCC(=O)Nc1c(C(=O)C2CC2)oc2ccccc12,0.44,8.3*,-0.28,7,0.094,i,14596*,.,+
Cc1c(NC(=O)c2ccc(F)cc2[N+](=O)[O-])c(=O)n(-c2ccccc2)n1C,.,.,.,.,.,i,.,.,.
c1ccc(-n2c(SCC3CCCCO3)nnc2-c2cnccn2)cc1 (centres undefined),0.65,1.7,-0.0055,-20,-0.4,i,.,.,.
COc1ccc(-c2nnc(SCC(=O)Nc3ncc(C)s3)n2-c2ccccc2)cc1OC,-0.0089,3.6*,1.1,12,1.3,i,11512*,1492,+
C=CCNC(=O)c1ccccc1NC(=O)c1ccccc1,1.4,8.3*,0.79,4,0.43,i,16308*,1672,i
Clc1ccccc1-c1nn2c(-c3ccccn3)nnc2s1,-0.23,.,0.4,.,-0.21,i,.,.,.
CCOC(=O)c1sc2nc(N3CCCC3)c3c(c2c1N)CC(C)(C)OC3,-0.013,13*,-0.048,10,0.3,.,21232*,1888,+
COc1ccc(OC)c(NC(=O)CSc2nc3ccccc3c(=O)n2CCNC(C)=O)c1,0.24,9.7*,0.83,1,-0.81,i,9716*,1560,i
Cc1ccc(C(=O)Nc2sc(C)c(C)c2C#N)cc1,.,.,.,.,.,i,.,.,.

# Screening data: PubChem BioAssay, several laboratories
